# UCH37 DUB inh = inhibitors of human deubiquitinating enzyme UCH37 | actives 0.33% (n = 330,000) | purified proteasome/UCH37, Ub-AMC cleavage fluorescence | Q9Y5K5 | inhibition, % (concentration not given with the values);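 active means mean inhibition over replicate wells above about 20%, limit read from the data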;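 further: 0% = compound-free wells with enzyme and 100% = wells lacking proteasome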
#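 Material: Human UCH37 enzyme supplied as purified proteasome complex | Schedule: 30 min preincubation with enzyme, 25 min cleavage at room temperature | Detection: AMC fluorescence 355/460 nm | Measure: % inhibition of Ub-AMC cleavage fluorescence | Controls: Wells without proteasome as full block, compound-free enzyme plus substrate as uninhibited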
# NSD2 HMT inh = NSD2 (human) methyltransferase inhibition; NSD2 peptide methylation, AlphaScreen, 120 min; inhibition, % at 12.5 µM; actives 0.54% (n = 310,000); AID 743445; in the data active means inhibition above about 50%
# LEDGF integ inh = blocks HIV-1 LEDGF/p75-dependent DNA integration | TR-FRET IN-LEDGF/p75 DNA integration, Eu/Cy5 | inhibition, % at 3.7 µM | actives 0.64% (n = 370,000) | AID 743269;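 active means inhibition above the screen-wide mean plus 3 SD, cut at about 13% in these data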;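 further: signal is the Cy5 over europium emission ratio at 671 and 618 nm; 0% = plate median of compound wells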
# CASP6 VEID inh = blocks human caspase-6 cleavage activity; P55212; purified caspase-6, Z-VEID-R110 cleavage fluorescence; inhibition, % at 12.5 µM; actives 0.53% (n = 350,000); AID 686996;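 active means mean inhibition across replicates at least about 35%, with every replicate also reaching that limit, limit read from the data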;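 further: 0% = median of neutral control wells and 100% = no fluorescence left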
# TDP2 absorb = TDP2 (human) inhibition, absorbance primary screen; O95551; recombinant TDP2, T5PNP hydrolysis, p-nitrophenol absorbance 415 nm; inhibition, % at 12.8 µM; actives 0.34% (n = 370,000);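 active means inhibition above the mean of all tested compounds plus 3 SD, set per campaign, cut at about 25% in these data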;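 further: 0% = DMSO with enzyme and 100% = buffer with substrate but no TDP2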
#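 Test system: human TDP2 enzyme; Input: 120 nM TDP2 per well; Buffer or medium: Mg2+-containing Tris-HCl buffer, pH 7.5; Reagent: 5 mM T5PNP; Dosing: 12.8 µM single point, 1% DMSO; Incubation: reaction 2 h, 37 °C; Detection: p-Nitrophenol epi absorbance; Read-out: % inhibition relative to enzyme-containing and enzyme-free wells; Replicates: single well per compound.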
# IN multimer act = HIV-1 integrase multimerization activation, counter-screen | AID 1053131 | actives 17% (n = 2,000) | shares compounds with LEDGF integ inh | TR-FRET HIV-1 integrase multimerization, biochemical | activation, % at 7.7 µM; in the data active means activation above about 8.9%
# TRFRET interf = counter-screen for LEDGF/p75 integration inhibitors: TR-FRET optical interference | shares compounds with LEDGF integ inh | TR-FRET optical interference counterscreen, HIV-1 IN multimerization | inhibition, % at 7.7 µM | 2,000 tested, under 10 active | AID 1053135;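 active means inhibition above the mean over all tested compounds plus 3 SD, which no compound reached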;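 further: 0% = integrase with antibodies and DMSO and 100% = antibodies without integrase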
# IN-LEDGF confirm = confirmation of HIV-1 LEDGF/p75-dependent integration inhibitors. actives 36% (n = 2,000). shares compounds with LEDGF integ inh. inhibition, % at 3.7 µM. TR-FRET LEDGF/p75-dependent HIV-1 integration, biochemical. AID 1053136; in the data active means inhibition above about 14%
# The depositor's hits bear a star; nt = no result shown. Shown are actives, neighbours in structure and some others; about 1.3% of the full set was active somewhere.
SMILES,UCH37 DUB inh,NSD2 HMT inh,LEDGF integ inh,CASP6 VEID inh,TDP2 absorb,IN multimer act,TRFRET interf,IN-LEDGF confirm
COc1ccccc1-c1ccc(/C=C2\C=CC(=O)O2)o1,-16,-14,44*,-1,6,2,-6,11
O=C(NC1CCCc2ccccc21)c1ccccc1Cl (configuration not stated),1,-2,2,1,4,nt,nt,nt
COCCN1C(=O)CN(S(C)(=O)=O)CC1(C)C(=O)NCc1ccccc1 (configuration not stated),nt,-3,14*,-3,8,0,-1,-1
Nc1cc(=O)[nH]c(SCC(=O)Nc2cccc([N+](=O)[O-])c2)n1,-1,-2,56*,-3,7,1,-7,1
CNC[C@H](O)c1ccc(O)c(O)c1,2,nt,18*,nt,11,1,-3,0
CNc1ccc(Br)cc(C(=O)/C=C/c2ccc3c(c2)OCO3)c1=O,3,15,19*,nt,0,7,-25,36*
O=C1C(Cl)=C(NCCCO)C(=O)c2ccccc21,19,20,4,nt,12,nt,nt,nt
NC[C@H](O)c1ccc(O)c(O)c1,3,nt,15*,79*,3,1,-7,-10
Cc1ccc(-c2c(C(=O)O)c(C(=O)O)c3n2CSC3)cc1,1,0,14*,6,9,0,-1,-5
Cc1cc([N+](=O)[O-])ccc1NC(=O)Cc1ccc(F)cc1,2,nt,85*,2,3,4,-14,2
COc1cc(C(=O)NN=CC2CC=CCC2)cc(OC)c1OC (configuration not stated),5,nt,nt,nt,nt,nt,nt,nt
O=C(COc1ccccc1[N+](=O)[O-])NCCC1=CCCCC1,6,-2,18*,0,-2,0,-2,-1
Cc1cccc(OCC(=O)NN=Cc2cn(C)c3ccccc23)c1,3,nt,nt,nt,nt,nt,nt,nt
CC1=CN2C(=N)/C(=C/c3ccc([N+](=O)[O-])o3)C(=O)N=C2S1,6,5,18*,37*,7,6,-28,17*
O=[N+]([O-])c1ccc(COc2cccc(CNc3ccc(F)cc3)c2)cc1,4,0,1,nt,-3,nt,nt,nt
CN(C)c1cc(NN=Cc2ccc(Cl)cc2)nc(N(C)C)n1,1,nt,nt,nt,nt,nt,nt,nt
Cc1nn(Cc2ccc(Cl)cc2Cl)c(C)c1NC(=O)c1ccc(COc2cc(Cl)ccc2Cl)o1,3,-1,24*,nt,-12,0,0,-7
COc1cc(C=NNC(=O)c2nc(C)cc(C)n2)ccc1O,6,nt,nt,nt,nt,nt,nt,nt
CC(=N/N=C1/NC(=O)C(CC(=O)Nc2ccccc2F)S1)C1CCCCC1 (configuration not stated),0,nt,nt,nt,nt,nt,nt,nt
O=C(CCSCc1cccc(Cl)c1)NC1CCCC1,1,-2,51*,nt,-2,3,-17,5
CNC(C)C(=O)NC(C(=O)NC(C(=O)Nc1cccc2ccccc12)C(C)C)C(C)C (configuration not stated),nt,nt,-5,0,14,nt,nt,nt
COc1cc(/C=C/c2[nH]c(=O)[nH]c(=O)c2[N+](=O)[O-])cc(OC)c1O,15,16,1,8,-50,nt,nt,nt
O=C(CCN1CCOCC1)N1c2ccccc2Sc2ccc(Cl)cc21,3,0,17*,0,1,-2,9,3
O=C(O)c1cc(-c2ccc(C=NNc3ccc([N+](=O)[O-])cn3)o2)ccc1Cl,20,nt,nt,nt,nt,nt,nt,nt
CSc1nc(NCCOCCO)c2sc3nc(-c4ccco4)c4c(c3c2n1)CCC4,-32,-1,26*,nt,-10,0,2,15*
SMILES,UCH37 DUB inh,NSD2 HMT inh,LEDGF integ inh,CASP6 VEID inh,TDP2 absorb,IN multimer act,TRFRET interf,IN-LEDGF confirm
CCOC(=O)c1ccc(NC(=O)c2nc[nH]c2C(=O)NCCNC(=O)c2[nH]cnc2C(=O)Nc2ccc(C(=O)OCC)cc2)cc1,nt,nt,-2,-2,-25,nt,nt,nt
CC(C)(C)c1ccc(C=NNC(=O)CN2CCS(=O)(=O)CC2)cc1,4,nt,nt,nt,nt,nt,nt,nt
Cn1c(COc2ccccc2)nc2ccccc21,2,-3,4,-5,-14,nt,nt,nt
Cc1cccc(C=NNC(=O)c2ccc(NC(=O)c3ccccc3C)cc2)n1,4,nt,nt,nt,nt,nt,nt,nt
C[C@H](CO)N1C[C@H](C)[C@@H](CN(C)S(=O)(=O)c2cccs2)Oc2c(NC(=O)NC3CCCCC3)cccc2C1=O,5,nt,18*,3,-18,0,-2,1
Cc1scc(C(=O)NN=Cc2ccco2)c1C,9,nt,nt,nt,nt,nt,nt,nt
O=C(O)/C(=C\c1ccco1)NC(=O)c1cccc2ccccc12,4,-4,29*,41*,4,3,-17,7
O=C(NCCS(=O)(=O)N1CCN(c2ccccc2)CC1)c1ccc(Br)o1,6,-9,1,0,1,nt,nt,nt
CCCCCCC1C(=NNC(=O)c2ccccc2)CCC1C(=O)OC (configuration not stated),3,nt,nt,nt,nt,nt,nt,nt
Cc1occc1C(=O)NN=Cc1c[nH]c2ccccc12,9,nt,nt,nt,nt,nt,nt,nt
Cc1ccccc1OCCCN1CCOCC1,2,-2,29*,-4,0,1,-4,-10
CCCCn1c(NC(=O)C2CCCCC2)nc2ccccc21,1,17,28*,nt,-15,1,-3,17*
COc1cc(CCC(O)CC(=O)CCc2ccccc2)ccc1O (configuration not stated),-1,nt,23*,0,3,1,-3,-3
O=C1/C(=C/C=C/c2ccco2)SC(=S)N1NS(=O)(=O)c1ccccc1,19,119*,71*,79*,22,20*,-73,76*
CCOC(=O)c1ccc(NC(=O)c2nc[nH]c2C(=O)NC)cc1,1,nt,18*,2,-8,0,0,-1
COc1cccc2c1OC(=NO)C(C(=O)Nc1cccc(C)c1C)C2 (configuration not stated),6,nt,nt,nt,nt,nt,nt,nt
O=C1C2C(C(=O)N1/N=C/c1cc([N+](=O)[O-])c(O)cc1O)C1C=CC2C12CC2 (configuration not stated),nt,25,18*,76*,-8,7,-37,20*
CN(C)/C=N/c1ncn(-c2ncc(C(F)(F)F)cc2Cl)n1,nt,-3,17*,0,4,1,-5,-6
Cc1ccccc1-n1c(=O)cc(N2CCN(Cc3ccccc3)CC2)[nH]c1=O,5,nt,18*,0,13,0,0,1
Cc1nn(Cc2ccc(F)cc2)c(C)c1NC(=O)c1noc2c1CCCCC2,2,-1,40*,nt,2,-1,2,-3
CC(=NNC(=O)CNC(=O)c1ccco1)c1ccc(Cl)cc1,2,nt,nt,nt,nt,nt,nt,nt

# High-throughput results as filed in PubChem BioAssay.
